In ChEMBL document CHEMBL4346656, “Synthesis of urea analogues bearing N-alkyl-N'-(thiophen-2-yl) scaffold and evaluation of their innate immune response to toll-like receptors” (Eur J Med Chem, 2019):
Activity calls are given as the source filed them. The rule behind the calls is not given here.

What was measured:
Type in all cases: cell-based
Toll-like receptor 2 [1] = target: T1, Toll-like receptor 2 (Homo sapiens, UniProt O60603); assay: Agonist activity at human TLR2 expressed in HEK-Blue cells assessed as activation of SEAP incubated for 24 hrs by quanti-blue SEAP assay
Procedure, shortened: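 TLR2 agonism in HEK-Blue hTLR2 cells, 4 × 10⁴/well, pre-cultured 24 h in DMEM/10% FBS at 37 °C, then treated 24 h with compound in fresh DMEM (tested up to 200 μM). Supernatant SEAP was read with QUANTI-Blue at 37 °C for 0.5–1 h, A620. EC50 came from at least three independent repeats.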

Toll-like receptor 2 [2] = target: T1, Toll-like receptor 2; assay: Agonist activity at human TLR2 expressed in HEK-Blue cells assessed as increase in TLR2 expression at 0.1 uM incubated for 24 hrs by Western blot analysis relative to control
Procedure, shortened: (§1)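 Western blot: HEK-Blue hTLR2 cells, 1.5 × 10⁶/well, were grown 24 h, then treated in serum-free DMEM with compound (0–50 μM) for 24 h. Cells were lysed in RIPA/PMSF, equal lysate loaded, SDS-PAGE, nitrocellulose. Membranes were blocked with 5% milk, probed overnight at 4 °C with rabbit anti-TLR2 (1:2000), then HRP secondary, with GAPDH as loading control. Three independent experiments.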

TLR2/TLR6 (Homo sapiens) = TLR2/TLR6 (Homo sapiens) (UniProt O60603+Q9Y2C9); assay: Agonist activity at human TLR2/6 expressed in HEK-Blue cells assessed as activation of SEAP at 0.5 uM incubated for 24 hrs by quanti-blue SEAP assay in presence of Anti-hTLR6-IgG
Procedure, shortened: (§2)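 HEK-Blue hTLR2 cells (endogenous TLR1 and TLR6) were seeded at 4 × 10⁴/well in DMEM with 10% FBS and grown 24 h at 37 °C. The medium was then replaced with DMEM holding 0.5 μM compound plus anti-hTLR1-IgG, anti-hTLR2-IgA or anti-hTLR6 antibody (0–10 μg/mL) for 24 h. Supernatant was mixed 1:1 with QUANTI-Blue for 0.5–1 h at 37 °C and A620 read.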

Toll-like receptor 2 [3] = target: T1, Toll-like receptor 2; assay: Agonist activity at human TLR2 expressed in HEK-Blue cells assessed as NF-kappaB activation at 10 uM incubated for 24 hrs by quanti-blue SEAP assay
Procedure, shortened: (§3)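 HEK-Blue hTLR2 cells (human TLR2 plus NF-κB-driven SEAP reporter in HEK293) were seeded at 4 × 10⁴/well and pre-grown 24 h at 37 °C. They were then exposed 24 h to compound in DMEM, with or without triptolide. SEAP in the supernatant was read with QUANTI-Blue (1:1, 37 °C, 0.5–1 h) at A620. Mean ± SD of three independent experiments.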

Toll-like receptor 2 [4] = target: T1, Toll-like receptor 2; assay: Agonist activity at human TLR2 expressed in HEK-Blue cells assessed as increase in TLR2 expression at 10 uM incubated for 24 hrs by Western blot analysis relative to control; procedure, shortened: as §1
[5] = target: Toll-like receptor 3 (Homo sapiens) (UniProt O15455); assay: Agonist activity at human TLR3 expressed in HEK-Blue cells assessed as activation of SEAP up to 100 uM incubated for 24 hrs by quanti-blue SEAP assay
Procedure, shortened: (§4)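 HEK-Blue hTLR3 or hTLR4 cells were seeded at 4 × 10⁴/well and pre-grown 24 h, then incubated 24 h with compound at 0–100 μM. […] SEAP in the supernatant was read by QUANTI-Blue at OD620.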

Toll-like receptor 2 [6] = target: T1, Toll-like receptor 2; assay: Agonist activity at human TLR2 expressed in HEK-Blue cells assessed as NF-kappaB activation at 10 uM incubated for 24 hrs in presence of NF-kappaB inhibitor, triptolide by quanti-blue SEAP assay; procedure, shortened: as §3
Toll-like receptor 2 [7] = target: T1, Toll-like receptor 2; assay: Agonist activity at human TLR2 in PMA differentiated THP-1 cells assessed as TNF-alpha production incubated for 4 hrs by ELISA
Procedure, shortened: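 THP-1 cells (2.5 × 10⁵/mL) were differentiated with 100 nM PMA in RPMI/10% FBS for 24 h at 37 °C, 5% CO₂. They were washed, rested 24 h in fresh medium, then treated 4 h with compound in serum-free RPMI. Supernatant TNF-α was measured by sandwich ELISA against recombinant standards, duplicate samples. Mean ± SD, three independent experiments.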

[8] = target: Toll-like receptor 4 (Homo sapiens) (UniProt O00206); assay: Agonist activity at human TLR4 expressed in HEK-Blue cells assessed as activation of SEAP at 10 ug/ml incubated for 24 hrs by quanti-blue SEAP assay
[9] = target: T2, Toll-like receptor 1/2 (Homo sapiens) (UniProt O60603+Q15399); assay: Agonist activity at human TLR1/2 expressed in HEK-Blue cells assessed as activation of SEAP at 0.5 uM incubated for 24 hrs by quanti-blue SEAP assay in presence of Anti-hTLR1-IgG; procedure, shortened: as §2
[10] = target: T2, Toll-like receptor 1/2 (Homo sapiens); assay: Agonist activity at human TLR1/2 expressed in HEK-Blue cells assessed as activation of SEAP at 0.5 uM incubated for 24 hrs by quanti-blue SEAP assay in presence of Anti-hTLR2-IgA; procedure, shortened: as §2
[11] = Cytotoxicity against human HEK-Blue cells transfected with hTLR2 assessed as cell viability upto 100 uM incubated for 24 hrs by CCK8 assay
Procedure, shortened: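 HEK-Blue hTLR2 cells, 4 × 10⁴/well, were pre-cultured 24 h in DMEM/10% FBS at 37 °C, then exposed to compound for 24 h at 37 °C. Half the medium was removed, CCK-8 added, and incubation run 1–4 h at 37 °C before reading A450. Mean ± SD of three independent experiments.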

[12] = target: Toll-like receptor 4 (Homo sapiens) (UniProt O00206); assay: Agonist activity at human TLR4 expressed in HEK-Blue cells assessed as activation of SEAP up to 100 uM incubated for 24 hrs by quanti-blue SEAP assay; procedure, shortened: as §4

T1 sequence (O60603 whole entry): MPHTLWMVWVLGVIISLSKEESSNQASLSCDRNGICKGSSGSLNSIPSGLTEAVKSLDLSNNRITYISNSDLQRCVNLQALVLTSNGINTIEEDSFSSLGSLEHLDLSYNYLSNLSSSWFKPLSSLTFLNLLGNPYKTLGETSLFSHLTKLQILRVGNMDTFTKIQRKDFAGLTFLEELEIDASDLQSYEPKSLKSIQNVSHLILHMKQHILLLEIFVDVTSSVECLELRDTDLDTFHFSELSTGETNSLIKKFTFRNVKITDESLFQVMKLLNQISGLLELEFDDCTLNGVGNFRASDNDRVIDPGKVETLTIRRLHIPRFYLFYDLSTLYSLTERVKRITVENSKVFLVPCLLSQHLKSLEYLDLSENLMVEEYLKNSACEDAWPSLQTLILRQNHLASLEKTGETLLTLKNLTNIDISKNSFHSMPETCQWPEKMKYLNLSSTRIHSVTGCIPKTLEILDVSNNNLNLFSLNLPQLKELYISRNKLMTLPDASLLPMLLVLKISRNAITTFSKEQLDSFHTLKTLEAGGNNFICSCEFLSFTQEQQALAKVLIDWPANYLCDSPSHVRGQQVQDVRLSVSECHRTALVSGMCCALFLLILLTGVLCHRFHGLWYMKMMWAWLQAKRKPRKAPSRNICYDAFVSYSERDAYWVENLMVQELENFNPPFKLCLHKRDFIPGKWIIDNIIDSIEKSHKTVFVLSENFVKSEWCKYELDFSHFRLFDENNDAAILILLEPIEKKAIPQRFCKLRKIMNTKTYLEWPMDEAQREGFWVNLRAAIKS
Sequence of Toll-like receptor 4 (Homo sapiens) (O00206 whole entry): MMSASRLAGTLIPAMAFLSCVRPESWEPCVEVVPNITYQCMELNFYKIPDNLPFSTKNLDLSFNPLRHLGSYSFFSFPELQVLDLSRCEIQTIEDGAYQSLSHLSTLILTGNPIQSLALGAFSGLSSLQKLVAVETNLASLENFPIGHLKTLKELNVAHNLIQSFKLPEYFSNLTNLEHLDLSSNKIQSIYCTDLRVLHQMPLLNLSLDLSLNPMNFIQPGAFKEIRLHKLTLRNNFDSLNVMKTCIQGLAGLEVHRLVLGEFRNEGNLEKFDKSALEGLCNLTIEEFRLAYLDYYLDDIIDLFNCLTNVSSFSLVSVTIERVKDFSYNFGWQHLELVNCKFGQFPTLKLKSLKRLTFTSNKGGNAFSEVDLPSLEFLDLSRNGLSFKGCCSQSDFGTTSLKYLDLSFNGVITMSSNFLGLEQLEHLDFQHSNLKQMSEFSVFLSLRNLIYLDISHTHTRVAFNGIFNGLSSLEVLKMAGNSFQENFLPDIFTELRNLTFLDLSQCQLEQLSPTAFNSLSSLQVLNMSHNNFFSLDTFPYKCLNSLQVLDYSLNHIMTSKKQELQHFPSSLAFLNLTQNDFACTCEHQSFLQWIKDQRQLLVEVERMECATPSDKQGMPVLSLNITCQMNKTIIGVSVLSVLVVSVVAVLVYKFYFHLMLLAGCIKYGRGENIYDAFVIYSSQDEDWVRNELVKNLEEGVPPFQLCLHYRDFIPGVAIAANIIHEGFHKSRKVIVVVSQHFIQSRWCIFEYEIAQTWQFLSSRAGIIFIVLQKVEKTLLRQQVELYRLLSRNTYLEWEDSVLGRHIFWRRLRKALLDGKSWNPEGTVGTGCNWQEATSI
Sequence of Toll-like receptor 3 (Homo sapiens) (O15455 whole entry): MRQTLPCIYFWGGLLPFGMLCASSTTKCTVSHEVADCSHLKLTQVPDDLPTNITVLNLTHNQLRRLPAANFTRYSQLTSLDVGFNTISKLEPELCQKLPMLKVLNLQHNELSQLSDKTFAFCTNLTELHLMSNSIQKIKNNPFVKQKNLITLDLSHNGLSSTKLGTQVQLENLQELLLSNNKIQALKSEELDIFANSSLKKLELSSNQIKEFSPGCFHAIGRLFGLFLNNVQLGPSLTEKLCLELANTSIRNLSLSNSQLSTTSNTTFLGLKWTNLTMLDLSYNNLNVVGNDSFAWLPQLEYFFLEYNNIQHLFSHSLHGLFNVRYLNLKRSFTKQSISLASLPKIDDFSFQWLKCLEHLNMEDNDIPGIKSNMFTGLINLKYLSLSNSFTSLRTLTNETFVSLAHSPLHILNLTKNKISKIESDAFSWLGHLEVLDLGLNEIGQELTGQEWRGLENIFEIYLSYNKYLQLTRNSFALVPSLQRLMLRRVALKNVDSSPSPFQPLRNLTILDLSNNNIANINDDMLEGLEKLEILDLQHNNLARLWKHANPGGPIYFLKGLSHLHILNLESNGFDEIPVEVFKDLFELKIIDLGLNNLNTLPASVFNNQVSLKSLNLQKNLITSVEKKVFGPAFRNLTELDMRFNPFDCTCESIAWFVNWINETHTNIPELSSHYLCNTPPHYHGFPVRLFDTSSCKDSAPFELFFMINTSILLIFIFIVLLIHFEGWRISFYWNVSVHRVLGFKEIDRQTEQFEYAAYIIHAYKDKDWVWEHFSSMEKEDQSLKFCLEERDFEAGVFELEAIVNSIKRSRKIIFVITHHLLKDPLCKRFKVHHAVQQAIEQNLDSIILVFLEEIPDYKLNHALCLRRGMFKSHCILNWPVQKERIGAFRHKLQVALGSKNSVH

| Compound | EC50 (Toll-like receptor 2 [1]; read-out: EC50) | EC50 (Toll-like receptor 2 [1]) | other results |
| --- | --- | --- | --- |
| COC(=O)c1c(NC(=O)N2CCN(C)CC2)sc2c1CCC2 | 0.45 µM |  |  |
| CCOC(=O)c1c(NC(=O)N2CCN(CC)CC2)sc2c1CCC2 | 8.55 µM |  |  |
| CC(C)OC(=O)c1c(NC(=S)N2CCN(C)CC2)sc2c1CCC2 | 16.4 µM |  |  |
| CCCOC(=O)c1c(NC(=O)N2CCN(C)CC2)sc2c1CCC2 | 14.2 µM |  |  |
| CC(C)OC(=O)c1c(NC(=O)N2CCN(c3ccccc3)CC2)sc2c1CCC2 |  | Not Active |  |
| CC(C)OC(=O)c1c(NC(=S)N2CCNCC2)sc2c1CCC2 |  | Not Active |  |
| CCOC(=O)c1c(NC(=S)N2CCN(C)CC2)sc2c1CCCC2 | 6.43 µM |  |  |
| COC(=O)c1c(NC(=O)N2CCN(C)CC2)sc2c1CCCC2 | 0.16 µM |  | fold change (FC) (Toll-like receptor 2 [2]): > 5; Activity (TLR2/TLR6 (Homo sapiens)): Active; Activity (Toll-like receptor 2 [3]): Active; fold change (FC) (Toll-like receptor 2 [4]): 8; Activity [5]: inactive; Activity (Toll-like receptor 2 [6]): inactive; Activity (Toll-like receptor 2 [7]): Dose-dependent effect; Activity [8]: inactive; Activity [9]: inactive; Activity [10]: inactive; Activity [11]: Non-Toxic; Activity [12]: inactive |
| COC(=O)c1c(NC(=O)N2CCN(C)CC2)sc2c1CCC(C)C2 (stereo unspecified) | 11.8 µM |  |  |
| CC(C)OC(=O)c1c(NC(=S)N2CCN(C)CC2)sc2c1CCCC2 | 45.2 µM |  |  |
| CCOC(=O)c1c(NC(=S)N2CCN(c3ccccc3)CC2)sc2c1CCC2 |  | Not Active |  |
| CCOC(=O)c1c(NC(=O)N2CCN(CCO)CC2)sc2c1CCC2 |  | Not Active |  |
| CCCOC(=O)c1c(NC(=S)N2CCN(C)CC2)sc2c1CCCC2 |  | Not Active |  |
| CCOC(=O)c1c(NC(=O)N2CCCCC2)sc2c1CCC2 |  | Not Active |  |
| CCCCCC1CCc2c(sc(NC(=O)N3CCN(C)CC3)c2C(=O)OC)C1 (stereo unspecified) |  | Not Active |  |
| CCOC(=O)c1c(NC(=O)N2CCN(C(C)=O)CC2)sc2c1CCC2 |  | Not Active |  |
| CCOC(=O)c1c(NC(=O)N2CCN(C)CC2)sc2c1CCC2 | 0.56 µM |  |  |
| COC(=O)c1c(NC(=O)N2CCN(C)CC2)sc2c1CCCCC2 | 1.33 µM |  |  |
| CC(C)OC(=O)c1c(NC(=S)N2CCN(c3ccccc3)CC2)sc2c1CCC2 |  | Not Active |  |
| CC(=O)N1CCN(C(=S)Nc2sc3c(c2C(=O)OC(C)C)CCC3)CC1 |  | Not Active |  |
| CCOC(=O)c1c(NC(=O)N2CCN(C)CC2)sc2c1CCCC2 | 0.35 µM |  |  |
| CC(C)OC(=O)c1c(NC(=O)N2CCN(C)CC2)sc2c1CCC2 | 4.59 µM |  |  |
| CN1CCN(C(=O)Nc2sc3c(c2C(=O)O)CCC3)CC1 |  | Not Active |  |
| CCN1CCN(C(=O)Nc2sc3c(c2C(=O)OC(C)C)CCC3)CC1 |  | Not Active |  |
| CCOC(=O)c1c(NC(=O)N2CCOCC2)sc2c1CCC2 |  | Not Active |  |
| CCCOC(=O)c1c(NC(=O)N2CCN(C)CC2)sc2c1CCCC2 | 6.63 µM |  |  |
| CCOC(=O)c1c(NC(=S)N2CCN(C)CC2)sc2c1CCC2 | 3.46 µM |  |  |
| CC(C)OC(=O)c1c(NC(=S)N2CCN(C)CC2)sc2c1CCCCC2 |  | Not Active |  |
| CCOC(=O)c1c(NC(=S)N2CCN(C(C)=O)CC2)sc2c1CCC2 |  | Not Active |  |
